These results are taken from ChEMBL document CHEMBL4325904 (Eur J Med Chem, 2019).

Active and inactive are the calls of the source. The calls are words filed in the database; no cut-off is given here.

For assay [1], the species on record is Homo sapiens. The assay can be described thus: Selectivity ratio of IC50 for recombinant N-terminal GST-tagged /C-terminal His-tagged human HDAC4 (627 to 1084 residues) to IC50 for recombinant N-terminal GST-tagged human HDAC6 (1 to 1215 residues).
The subject of another assay is A549. The assay can be described thus: Induction of morphological changes in human A549 cells assessed as increase in protrusions of the membrane at 10 uM after 20 mins by naphthalimide/Lysotracker Deep Red dye-based inverted light fluorescence confocal microscopic analysis. In kind it is functional, cell-based. Put shortly:
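A549 cells exposed to compound at 10 µM for 20 minutes, then imaged by confocal microscopy (λex 405 nm, λem 460–560 nm); membrane protrusions (blebbing) recorded.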

The species entered for assay [2] is Homo sapiens. As to the kind of experiment: Selectivity ratio of IC50 for recombinant N-terminal GST-tagged human HDAC7 (518 to 991 residues) to IC50 for recombinant N-terminal GST-tagged human HDAC6 (1 to 1215 residues).
In a further assay the test system is Kasumi 1. The assay can be described thus: Potency index, ratio of scriptaid IC50 to test compound IC50 for human Kasumi-1 cells. The class given is functional.

Take `O=C(CCCCCN1C(=O)c2cccc3c(NCc4ccccc4)ccc(c23)C1=O)NO`: the Ratio IC50 stood at 1500 in the assay listed under Homo sapiens [1] and 910 in the assay filed under Homo sapiens [2]. For the same compound, in the assay with A549, the result was Active.

Take `CCCNc1ccc2c3c(cccc13)C(=O)N(CCCCCC(=O)NO)C2=O`: the Ratio IC50 in the assay filed under Homo sapiens [1] was greater than 2000; in the assay on Kasumi 1, 5; in the assay filed under Homo sapiens [2] it was 1900.
